The nature of data set [1]: folding enthalpy; higher = less favourable; fluorescence melt of hairpins on a sequencing array, two-state fit. The note with it: sodium 0.088 M. An outline of the steps: (§1)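 In 50 mM Na-HEPES pH 8.0 containing 25 mM NaCl, hairpins from the library on a sequenced MiSeq flow cell were imaged for Cy3 fluorescence at 2.5 °C steps up to 60 °C, with Cy3 and quencher oligos annealed. After normalisation to pre-quench Cy3 and to control constructs, two-state fits with bootstrapping gave melting temperature and folding enthalpy. Four replicates were combined by inverse-variance weighting, and fitted temperatures were shifted up by 9.35 °C to match UV melts.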

Data set [2] in a line: melting temperature; fluorescence melt of hairpins on a sequencing array, two-state fit, raised by 9.35 °C to match UV melts. As to conditions: sodium 0.088 M. The procedure, abridged:
as §1

For GGGATACCGAAAGGTCCC (((..(((....)))))), the folding enthalpy in data set [1] is -17.4 kcal/mol. For the same sequence, the Tm in data set [2] turned out to be 45.2 °C.
For GGGATATCGAAAGATCCC (((..(((....)))))), the folding enthalpy in data set [1] was -27.9 kcal/mol. For the same sequence, the Tm in data set [2] worked out at 43.4 °C.
The corresponding values for GGGATCCGAAAGGACCCC (((.(((....))).))) are -35.2 kcal/mol and 59.1 °C.
The corresponding values for GGGATCGAAAGATAGCCC ((((((....)))..))) are -17.3 kcal/mol and 32.4 °C.
For GGGATCGAAAGATTCCC ((((((....))).))), in that order: -25 kcal/mol and 51 °C.
In the case of GGGATCGGAAACGATTCC ((.((((....)))).)), in data set [1], the folding enthalpy was -40.7 kcal/mol. Also, the Tm in data set [2] was found to be 53.5 °C.
Turning to GGGATCGGAAACGGTTCC ((.(.((....)).).)), in data set [1], the folding enthalpy was -35.7 kcal/mol. Also, the Tm in data set [2] was found to be 40.9 °C.
For GGGATGCCGAAAGGCCCC (((..(((....)))))), in that order: -15.6 kcal/mol and 46.6 °C.
For GGGATGCGAAAGCACCCC (((.(((....))).))), in that order: -27.7 kcal/mol and 61.4 °C.
As to GGGATTCGAAAGAAACCC (((.(((....))).))), the folding enthalpy in data set [1] was -48.4 kcal/mol. Also, the Tm in data set [2] was found to be 50.6 °C.
For GGGATTGGAAACAATCTC (.(((((....))))).), in that order: -28.3 kcal/mol and 45.3 °C.
For GGGATTGGAAACAGTTCC ((.(.((....)).).)), in that order: -16.6 kcal/mol and 34.3 °C.
Regarding GGGATTGGAAACGATCTC (.(((.(....).))).), in data set [1], the folding enthalpy was -15.3 kcal/mol. Moreover, in data set [2], the Tm came to 31.4 °C.
The corresponding values for GGGCAAACGAAAGTTCCC (((..(((....)))))) are -19.5 kcal/mol and 35.6 °C.
The corresponding values for GGGCAACGAAAGTTTCCC (((.(((....))).))) are -32.1 kcal/mol and 47.4 °C.
For GGGCACCGAAAGGTCCC (((.(((....)))))), in that order: -34 kcal/mol and 54.5 °C.
For GGGCACGAAAGTGCGCCC ((((((....)))..))), the folding enthalpy in data set [1] was -11.8 kcal/mol. In addition, the Tm in data set [2] worked out at 54.9 °C.
With GGGCACGAAAGTGGACCC ((((((....)))..))), the folding enthalpy in data set [1] is -17.9 kcal/mol. Moreover, in data set [2], the Tm worked out at 53.6 °C.
For GGGCACGGAAACGCACCC (((..((....))..))), in that order: -20.2 kcal/mol and 35.6 °C.
The corresponding values for GGGCACGGAAACGTACCC (((.(((....))).))) are -40.1 kcal/mol and 51.4 °C.
The corresponding values for GGGCACGGAAACGTGCTC (.(((((....))))).) are -14.6 kcal/mol and 63.2 °C.
As to GGGCACGGAAACGTGTCC ((.((((....)))).)), the folding enthalpy in data set [1] is -40.8 kcal/mol. Further, the Tm in data set [2] turned out to be 63.4 °C.
The corresponding values for GGGCAGAAATGCCC (((((....))))) are -24 kcal/mol and 65.2 °C.
For GGGCAGCGAAAGCTCCCC (((.(((....))).))), in that order: -18.3 kcal/mol and 56.3 °C.
On to GGGCAGCGAAAGCTTCCC (((.(((....))).))), for which the folding enthalpy in data set [1] is -38.7 kcal/mol. Also, the Tm in data set [2] was 55.8 °C.
The corresponding values for GGGCAGGGAAACCCGCCC ((((.((....)).)))) are -38.2 kcal/mol and 60 °C.
In the case of GGGCAGGGAAACCTACCC (((.(((....))).))), in data set [1], the folding enthalpy was -29.2 kcal/mol. The Tm in data set [2] turned out to be 45.5 °C.
For GGGCATCCGAAAGGACCC (((..(((....)))))), in that order: -18.3 kcal/mol and 38.6 °C.
The corresponding values for GGGCATCGAAAGATACCC (((.(((....))).))) are -31.6 kcal/mol and 49.5 °C.
For GGGCATGCGAAAGCACCC (((..(((....)))))), in that order: -18.6 kcal/mol and 42.3 °C.
As for GGGCATGGAAACATACCC (((.(((....))).))), in data set [1], the folding enthalpy is -31.8 kcal/mol. In addition, the Tm in data set [2] was determined as 44.1 °C.
Take GGGCATGGAAACGTGCCC (((((.(....).))))): the folding enthalpy in data set [1] was -50.3 kcal/mol. Further, in data set [2], the Tm was found to be 60 °C.
For GGGCCACGAAAGTGCCC (((.(((....)))))), in that order: -21.9 kcal/mol and 61.6 °C.
The corresponding values for GGGCCCACGAAAGTGCCC (((..(((....)))))) are -18.8 kcal/mol and 50.4 °C.
For GGGCCCGAAAGGGAGCCC ((((((....)))..))), in that order: -23.8 kcal/mol and 62.3 °C.
Regarding GGGCCCGGAAACGGACCC (((.(((....))).))), in data set [1], the folding enthalpy is -39.3 kcal/mol. Besides, in data set [2], the Tm came out at 58.8 °C.
